Source: PMC9594912 (International Journal of Nanomedicine, 2022)

Columns and labels:
BCRP [1] = molecular target: T1, BCRP (Homo sapiens, UniProt Q9UNQ0); test: Caco-2 transport with BCRP inhibitor Res; assay type: in vitro ADME; conditions: Res 50 μmol/L; increase taken to indicate a substrate of BCRP
T1 sequence (Q9UNQ0 1-655): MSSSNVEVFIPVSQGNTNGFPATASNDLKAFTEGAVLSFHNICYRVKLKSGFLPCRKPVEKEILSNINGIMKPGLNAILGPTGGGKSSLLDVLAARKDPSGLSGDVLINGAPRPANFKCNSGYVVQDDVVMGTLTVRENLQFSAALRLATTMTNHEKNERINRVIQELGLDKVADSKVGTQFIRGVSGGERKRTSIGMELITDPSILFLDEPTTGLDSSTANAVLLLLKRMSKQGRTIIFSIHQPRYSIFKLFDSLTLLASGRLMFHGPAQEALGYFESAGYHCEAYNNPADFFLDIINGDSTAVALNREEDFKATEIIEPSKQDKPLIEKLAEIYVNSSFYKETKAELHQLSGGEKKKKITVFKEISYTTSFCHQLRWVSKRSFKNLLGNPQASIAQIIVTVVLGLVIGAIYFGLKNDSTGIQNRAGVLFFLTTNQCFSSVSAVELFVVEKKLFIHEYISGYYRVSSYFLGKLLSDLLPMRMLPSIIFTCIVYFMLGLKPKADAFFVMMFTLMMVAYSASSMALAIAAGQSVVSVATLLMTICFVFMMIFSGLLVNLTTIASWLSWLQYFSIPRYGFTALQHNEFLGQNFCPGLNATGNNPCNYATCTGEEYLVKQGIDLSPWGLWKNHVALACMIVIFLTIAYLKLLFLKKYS
How it was run: (§1)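 Bidirectional transport across 21-day Caco-2 monolayers (TEER >300 Ω·cm2) in pH 7.4 HBSS. Free or liposomal test compound at 2.5, 5, 10 μg/mL, with efflux inhibitor added: verapamil 100 μmol/L (P-gp), indomethacin 200 μmol/L (MRP2) or reserpine 50 μmol/L (BCRP). Receiver sampled at 30–180 min with replacement. Triplicate runs; Papp from ΔQ/Δt, area and C0.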

Caco-2 cells = test: Caco-2 cell viability, MTT assay; assay type: cell-based, human
How it was run: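 Caco-2 cells seeded at 10,000/well in 96-well plates and grown 24 h at 37°C, 5% CO2. Exposed to increasing concentrations of free or liposomal test compound for 4 h, with α-MEM as negative control. Then 0.5% MTT added for 4 h at 37°C, formazan dissolved in DMSO, A490 read. Viability expressed as percent of control.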

P-gp [2] = test: SPIP with P-gp inhibitor verapamil; conditions: Ver 100 μmol/L; increase taken to indicate a substrate of P-gp
[3] = tested on: RAW264.7 macrophages stimulated by LPS; test: NO release and ELISA of TNF-α, IL-6 and IL-10 in LPS-stimulated RAW264.7; assay type: cell-based, mouse; conditions: LPS 1 µg/mL, paeonol 5 μg/mL, Pae-Lips 2.5, 5, 10 μg/mL
How it was run: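 RAW264.7 cells (DMEM, 20% FBS, 37°C, 5% CO2) seeded at 15,000/well and grown 24 h. Pretreated 2 h with free test compound (5 μg/mL final) or liposomes (2.5, 5, 10 μg/mL final). Then stimulated with LPS 1 µg/mL final (unstimulated control kept) for 20 h. Supernatant NO measured by kit; IL-6, TNF-α and IL-10 by ELISA.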

MRP2 [4] = molecular target: MRP2 (Rattus norvegicus, UniProt Q63120); test: SPIP with MRP2 inhibitor indomethacin; assay type: in vivo, rats; conditions: Indo 200 μmol/L; increase taken to indicate a substrate of MRP2
Chain of MRP2 (Rattus norvegicus, UniProt Q63120) (Q63120 whole entry): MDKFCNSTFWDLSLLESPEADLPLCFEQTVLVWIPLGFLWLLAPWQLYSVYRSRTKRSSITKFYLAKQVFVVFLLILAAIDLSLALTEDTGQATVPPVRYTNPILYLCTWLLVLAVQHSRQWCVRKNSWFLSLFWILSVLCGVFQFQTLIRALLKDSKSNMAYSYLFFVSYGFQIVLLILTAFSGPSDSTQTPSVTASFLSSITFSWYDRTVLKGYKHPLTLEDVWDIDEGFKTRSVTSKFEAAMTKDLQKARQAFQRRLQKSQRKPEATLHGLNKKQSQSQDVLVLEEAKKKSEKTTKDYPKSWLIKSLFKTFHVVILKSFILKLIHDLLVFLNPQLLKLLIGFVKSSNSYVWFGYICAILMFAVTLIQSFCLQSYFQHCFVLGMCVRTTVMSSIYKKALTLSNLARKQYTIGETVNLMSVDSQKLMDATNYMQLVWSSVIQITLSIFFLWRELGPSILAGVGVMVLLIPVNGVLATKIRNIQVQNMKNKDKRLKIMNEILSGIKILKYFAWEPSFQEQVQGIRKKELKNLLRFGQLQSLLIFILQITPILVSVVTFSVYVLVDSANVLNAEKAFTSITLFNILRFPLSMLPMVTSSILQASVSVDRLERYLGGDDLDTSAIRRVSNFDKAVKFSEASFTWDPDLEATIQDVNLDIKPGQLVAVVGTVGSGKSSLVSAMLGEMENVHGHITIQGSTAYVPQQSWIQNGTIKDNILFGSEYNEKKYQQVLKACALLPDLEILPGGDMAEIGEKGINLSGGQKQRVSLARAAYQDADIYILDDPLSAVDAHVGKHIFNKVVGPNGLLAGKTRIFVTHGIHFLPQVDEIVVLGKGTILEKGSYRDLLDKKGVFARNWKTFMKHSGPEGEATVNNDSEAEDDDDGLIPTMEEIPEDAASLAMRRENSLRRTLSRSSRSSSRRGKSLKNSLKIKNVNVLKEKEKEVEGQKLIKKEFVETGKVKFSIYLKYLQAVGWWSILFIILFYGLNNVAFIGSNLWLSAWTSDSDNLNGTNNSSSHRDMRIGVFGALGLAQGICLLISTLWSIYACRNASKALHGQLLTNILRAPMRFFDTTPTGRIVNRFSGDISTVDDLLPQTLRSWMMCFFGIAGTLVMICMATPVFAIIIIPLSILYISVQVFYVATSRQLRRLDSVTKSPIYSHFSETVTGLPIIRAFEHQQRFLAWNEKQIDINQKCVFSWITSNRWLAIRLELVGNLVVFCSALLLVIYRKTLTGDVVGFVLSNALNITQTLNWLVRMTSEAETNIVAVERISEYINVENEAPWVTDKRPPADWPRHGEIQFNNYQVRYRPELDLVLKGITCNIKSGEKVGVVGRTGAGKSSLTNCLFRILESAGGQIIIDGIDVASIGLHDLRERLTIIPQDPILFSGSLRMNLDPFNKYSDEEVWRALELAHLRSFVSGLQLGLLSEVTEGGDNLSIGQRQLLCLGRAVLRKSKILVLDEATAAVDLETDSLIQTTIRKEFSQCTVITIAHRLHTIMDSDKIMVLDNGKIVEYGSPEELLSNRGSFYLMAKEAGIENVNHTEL

In vitro drug release = assay type: physicochemical; conditions: PBS (pH 7.4), 24 hours, 37°C
How it was run: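 Dialysis bags holding 2 mL of free suspension or liposomes with equal drug content. Immersed in 60 mL PBS pH 7.4, SGF or SIF, each with 0.5% Tween-80, shaken at 37°C, 100 rpm. 1 mL withdrawn at intervals and replaced with fresh medium. Drug quantified by HPLC (C18, methanol:water 80:20, 254 nm). Cumulative release % calculated with sampling correction, then fitted to kinetic models.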

[5] = RAW264.7 cell viability, MTT assay; assay type: cell-based; conditions: mouse, RAW 264.7 macrophages
How it was run: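 Log-phase RAW264.7 macrophages seeded at 10,000/well in 96-well plates and grown 24 h. Treated for 24 h with graded concentrations of free or liposomal test compound, 6 replicate wells per group. Then 0.5% MTT added for 4 h, formazan dissolved in DMSO, absorbance read at 490 nm.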

[6] = tested on: intestinal segments (duodenum, jejunum, ileum and colon); test: In situ single-pass intestinal perfusion; assay type: in vivo, rats; conditions: 125, 250, 500 μg/mL; taken to indicate passive diffusion
[7] = Transport study in Caco-2 cell monolayer; assay type: in vitro ADME; conditions: human, Caco-2, pH 7.4
How it was run: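 Caco-2 cells grown in α-MEM with 20% FBS, 1% NEAA, 4 mM glutamine and pen/strep. Seeded on transwells and cultured 21 days; monolayers with TEER >300 Ω·cm2 used. In pH 7.4 HBSS, free or liposomal test compound (2.5, 5, 10 μg/mL) added apically (A→B) or basolaterally (B→A). Receiver sampled at 30–180 min with replacement. Triplicate runs; Papp from ΔQ/Δt, area and C0; efflux ratio derived.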

P-gp [8] = molecular target: P-gp (Homo sapiens, UniProt P08183); test: Caco-2 transport with P-gp inhibitor Ver; assay type: in vitro ADME; conditions: Ver 100 μmol/L; increase taken to indicate a substrate of P-gp
Chain of P-gp (Homo sapiens, UniProt P08183) (P08183 whole entry): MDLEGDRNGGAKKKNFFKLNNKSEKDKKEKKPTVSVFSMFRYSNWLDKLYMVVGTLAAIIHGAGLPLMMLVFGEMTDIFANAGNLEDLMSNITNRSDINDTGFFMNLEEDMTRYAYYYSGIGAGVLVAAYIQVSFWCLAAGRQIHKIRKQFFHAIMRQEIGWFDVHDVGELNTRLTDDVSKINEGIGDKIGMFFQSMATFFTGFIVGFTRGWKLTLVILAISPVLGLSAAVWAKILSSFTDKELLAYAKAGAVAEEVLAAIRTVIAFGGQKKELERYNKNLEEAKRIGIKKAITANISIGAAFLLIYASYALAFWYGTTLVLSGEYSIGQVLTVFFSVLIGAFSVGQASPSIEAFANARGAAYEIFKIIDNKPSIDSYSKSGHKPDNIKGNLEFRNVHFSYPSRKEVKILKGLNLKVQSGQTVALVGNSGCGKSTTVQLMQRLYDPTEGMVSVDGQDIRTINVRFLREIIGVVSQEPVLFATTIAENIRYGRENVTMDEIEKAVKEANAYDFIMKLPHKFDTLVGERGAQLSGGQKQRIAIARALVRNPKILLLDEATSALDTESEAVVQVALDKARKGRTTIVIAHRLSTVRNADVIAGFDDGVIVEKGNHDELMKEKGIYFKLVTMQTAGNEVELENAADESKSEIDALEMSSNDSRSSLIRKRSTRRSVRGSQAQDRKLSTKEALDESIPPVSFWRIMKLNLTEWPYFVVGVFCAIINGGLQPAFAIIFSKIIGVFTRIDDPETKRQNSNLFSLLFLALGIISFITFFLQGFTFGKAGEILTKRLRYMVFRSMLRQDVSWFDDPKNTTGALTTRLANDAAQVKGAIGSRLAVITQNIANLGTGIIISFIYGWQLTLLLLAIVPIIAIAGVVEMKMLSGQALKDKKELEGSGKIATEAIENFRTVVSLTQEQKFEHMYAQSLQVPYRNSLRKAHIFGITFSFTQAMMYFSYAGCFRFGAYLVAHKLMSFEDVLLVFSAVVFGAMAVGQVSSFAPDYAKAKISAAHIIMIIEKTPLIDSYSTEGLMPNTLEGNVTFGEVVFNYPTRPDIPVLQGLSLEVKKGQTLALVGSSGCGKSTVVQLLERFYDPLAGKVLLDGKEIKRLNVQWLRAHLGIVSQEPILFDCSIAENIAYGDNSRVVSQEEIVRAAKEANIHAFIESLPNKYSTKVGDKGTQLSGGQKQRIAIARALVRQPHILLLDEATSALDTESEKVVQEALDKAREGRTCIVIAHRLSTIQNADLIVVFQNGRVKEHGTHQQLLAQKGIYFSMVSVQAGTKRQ
How it was run: as §1

MRP2 [9] = molecular target: MRP2 (Homo sapiens, UniProt Q92887); test: Caco-2 transport with MRP2 inhibitor Indo; assay type: in vitro ADME; conditions: Indo 200 μmol/L; increase taken to indicate a substrate of MRP2
Chain of MRP2 (Homo sapiens, UniProt Q92887) (Q92887 whole entry): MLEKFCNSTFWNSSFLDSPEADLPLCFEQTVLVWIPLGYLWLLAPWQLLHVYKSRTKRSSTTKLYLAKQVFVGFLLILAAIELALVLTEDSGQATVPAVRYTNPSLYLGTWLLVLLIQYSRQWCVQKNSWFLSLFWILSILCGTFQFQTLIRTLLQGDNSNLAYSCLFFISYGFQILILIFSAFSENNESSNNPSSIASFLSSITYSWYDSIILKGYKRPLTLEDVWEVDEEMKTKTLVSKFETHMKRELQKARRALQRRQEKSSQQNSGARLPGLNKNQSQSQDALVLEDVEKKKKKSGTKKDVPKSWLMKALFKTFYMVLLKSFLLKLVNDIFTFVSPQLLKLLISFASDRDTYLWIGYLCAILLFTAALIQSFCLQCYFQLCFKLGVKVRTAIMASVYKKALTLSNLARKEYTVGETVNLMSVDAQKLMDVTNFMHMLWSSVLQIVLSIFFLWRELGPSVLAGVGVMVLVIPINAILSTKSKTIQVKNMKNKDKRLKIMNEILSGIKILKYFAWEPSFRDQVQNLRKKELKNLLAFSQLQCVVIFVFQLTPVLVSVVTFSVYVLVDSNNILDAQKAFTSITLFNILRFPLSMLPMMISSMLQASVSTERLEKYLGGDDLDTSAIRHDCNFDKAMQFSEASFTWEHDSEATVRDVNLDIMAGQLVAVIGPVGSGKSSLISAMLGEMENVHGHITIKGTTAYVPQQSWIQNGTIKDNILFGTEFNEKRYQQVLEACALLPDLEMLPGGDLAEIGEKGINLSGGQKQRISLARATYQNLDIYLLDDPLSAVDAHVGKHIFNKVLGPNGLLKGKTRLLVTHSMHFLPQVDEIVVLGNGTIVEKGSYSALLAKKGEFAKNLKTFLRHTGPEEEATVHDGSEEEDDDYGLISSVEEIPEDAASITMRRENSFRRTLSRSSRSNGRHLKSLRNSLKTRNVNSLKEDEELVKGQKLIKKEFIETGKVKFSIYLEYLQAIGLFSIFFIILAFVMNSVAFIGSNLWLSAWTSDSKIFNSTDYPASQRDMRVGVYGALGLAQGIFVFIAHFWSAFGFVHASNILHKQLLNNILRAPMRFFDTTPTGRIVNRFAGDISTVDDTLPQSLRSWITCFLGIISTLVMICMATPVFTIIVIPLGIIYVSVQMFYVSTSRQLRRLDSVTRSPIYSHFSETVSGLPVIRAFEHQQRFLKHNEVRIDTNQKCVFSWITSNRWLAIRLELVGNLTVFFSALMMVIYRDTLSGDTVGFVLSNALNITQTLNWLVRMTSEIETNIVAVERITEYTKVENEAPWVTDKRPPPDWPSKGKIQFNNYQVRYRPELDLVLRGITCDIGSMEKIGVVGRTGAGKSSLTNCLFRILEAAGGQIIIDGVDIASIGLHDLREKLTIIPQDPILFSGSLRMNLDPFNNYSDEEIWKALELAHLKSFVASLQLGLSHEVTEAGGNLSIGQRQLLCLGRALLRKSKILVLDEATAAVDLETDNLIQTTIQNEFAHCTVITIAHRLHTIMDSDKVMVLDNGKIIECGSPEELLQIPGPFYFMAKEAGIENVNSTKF
How it was run: as §1

BCRP [10] = molecular target: T2, BCRP (Rattus norvegicus, UniProt Q80W57); test: SPIP with BCRP inhibitor reserpine; assay type: in vivo, rats; conditions: Res 50 μmol/L; increase taken to indicate a substrate of BCRP
T2 sequence (Q80W57 1-657): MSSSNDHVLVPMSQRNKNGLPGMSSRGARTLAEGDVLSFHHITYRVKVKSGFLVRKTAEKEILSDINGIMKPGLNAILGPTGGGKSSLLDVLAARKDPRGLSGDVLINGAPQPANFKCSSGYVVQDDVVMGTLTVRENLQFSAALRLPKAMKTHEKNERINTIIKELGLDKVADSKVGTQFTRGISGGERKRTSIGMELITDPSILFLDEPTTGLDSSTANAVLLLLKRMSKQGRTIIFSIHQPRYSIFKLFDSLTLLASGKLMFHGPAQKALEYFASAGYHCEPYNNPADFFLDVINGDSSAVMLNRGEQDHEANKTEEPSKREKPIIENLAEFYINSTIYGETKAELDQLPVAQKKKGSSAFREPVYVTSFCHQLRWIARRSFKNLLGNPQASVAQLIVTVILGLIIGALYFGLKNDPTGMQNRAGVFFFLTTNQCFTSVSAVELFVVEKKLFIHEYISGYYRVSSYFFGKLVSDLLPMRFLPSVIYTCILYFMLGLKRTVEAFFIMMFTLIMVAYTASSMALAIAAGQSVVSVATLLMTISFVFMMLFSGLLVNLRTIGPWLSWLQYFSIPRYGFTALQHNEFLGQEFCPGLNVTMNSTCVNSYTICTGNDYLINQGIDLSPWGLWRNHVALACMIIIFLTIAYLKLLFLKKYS

UC induced by DSS = test: DSS colitis: histological examination of colon; assay type: in vivo, Balb/c mice; conditions: SASP 500 mg/kg; Pae-Lips-H 400 mg/kg
How it was run: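 Male Balb/c mice (10 weeks, n = 6/group) given 3% (w/v) DSS in drinking water for 7 days. Dosed by gavage twice daily, suspended in 0.5% CMC-Na. Distal colon (~2 cm) fixed in 10% formaldehyde and HE-stained. Scored for mucosal inflammation severity, lesion extent and crypt damage.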

SMILES: COc1ccc(C(C)=O)c(O)c1 [Paeonol, 2’-hydroxy-4’-methoxyacetophenone]
- Papp value (AP-BL) with Res (BCRP [1]): significantly increased
- Caco-2 cell viability (Caco-2 cells; concentration exceeds 10 μg/mL): significantly reduced
- survival rate of Caco-2 cells (Caco-2 cells; within 10 μg/mL, 4 hours): greater than 90%
- Papp in each intestinal segment after adding Ver (P-gp [2]): significantly increased
- IL-10 level vs LPS group [3]: increased
- IL-6 level vs LPS group ([3]; p < 0.05): decreased
- NO level vs LPS group ([3]; p < 0.05): decreased
- TNF-α level vs LPS group ([3]; p < 0.05): decreased
- Papp in each intestinal segment after adding Indo (MRP2 [4]): significantly increased
- cumulative release percentage (P%) (In vitro drug release): 36.05 ± 2.94%
- viability at 24 h, 5 μg/mL [5]: > 80%
- Papp values at different concentrations [6]: no significant difference
- Papp A→B at 180 min, 2.5 μg/mL [7]: 3.25 ± 0.32 ×10⁻⁶ cm/s
- Papp A→B at 180 min, 5 μg/mL [7]: 3.62 ± 0.13 ×10⁻⁶ cm/s
- Papp A→B at 180 min, 10 μg/mL [7]: 3.65 ± 0.52 ×10⁻⁶ cm/s
- Papp B→A at 180 min, 2.5 μg/mL [7]: 4.17 ± 0.22 ×10⁻⁶ cm/s
- Papp B→A at 180 min, 5 μg/mL [7]: 5.19 ± 0.3 ×10⁻⁶ cm/s
- Papp B→A at 180 min, 10 μg/mL [7]: 5.32 ± 0.67 ×10⁻⁶ cm/s
- Papp value (AP-BL) with Ver (P-gp [8]): significantly increased
- Papp value (AP-BL) with Indo (MRP2 [9]): significantly increased
- Papp in each intestinal segment after adding Res (BCRP [10]): significantly increased

SMILES: O=C(O)c1cc(/N=N/c2ccc(S(=O)(=O)Nc3ccccn3)cc2)ccc1O [SASP]
- colon histopathology finding (UC induced by DSS): no obvious lesions
